The text below walks through data of publication PMC6150782 (Journal of molecular neuroscience : MN, 2018).

Data set [1] has as its system hippocampal cultures. It is filed as cell-based, rat. The conditions noted are these: for cell death response at 30 min or 60 min of incubation / time points with significant cell death differences from control: 30 μM cannabidiol, 100 μM KLS-13019, day 18–19 cultures.
Data set [2] is described as follows: Mouse plasma pharmacokinetics. It is filed as in vivo, CD1 mice.
The nature of data set [3]: Metabolic stability in mouse liver microsomes. It is filed as in vitro ADME. An outline of the steps:
(§1)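 Test compound at 1 μM incubated with human or mouse liver microsomes for up to 60 min. Samples analysed by LTQ-Orbitrap XL mass spectrometry. Single determination per time point. Testosterone at 1 μM served as the metabolically labile control. Run by a contract lab.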

Data set [4] concerns dissociated rat hippocampal cultures. The data set is classed as cell-based. An outline of the steps:
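Papain-dissociated E18 rat hippocampal cells at 10,000/well in serum-free Neurobasal/B27/GlutaMAX, used at days 12–14 after a medium change. Test compound (DMSO stock diluted in DPBS, ≤0.1% DMSO; 5 concentrations, n=5, two plates) added 5 min before 30 mM ethanol plus 300 μM ammonium acetate, then 5 h at 37 °C. CFDA 15 min at 37 °C, 30 min efflux wash, Triton lysis, Ex490/Em517. EC50 from 4-parameter logistic fit.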

Data set [5] can be described thus: Metabolic stability in human liver microsomes. The data set is classed as in vitro ADME. In outline:
as §1

For data set [6], the system named is dissociated rat hippocampal cultures. The data set is classed as cell-based. In outline:
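E18 rat hippocampal cultures at days 12–14 received test compound (5 concentrations, n=5, two plates) 5 min before 30 mM ethanol plus 300 μM ammonium acetate, then 5 h at 37 °C. Medium removed and 50 μM propidium iodide applied for 15 min in the dark at room temperature. Read at Ex536/Em590 minus cell-free blank wells. IC50 from 4-parameter logistic fit.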
This is another data set of the same source.

Data set [7] deals with hippocampal cultures. The data set is described as follows: Effect of CB2 antagonist AM 630 on neuroprotection from ethanol, CFDA assay. To be noted: AM 630 0.1 to 100 nM; 30 mM ethanol; 10 μM CBD or 100 nM KLS-13019. It is filed as cell-based, rat.
A further data set has as its target hERG channel (Homo sapiens, UniProt Q12809). The data set is described as follows: hERG channel binding assay. The conditions noted are these: 10 μM; [3H]-dofetilide; HEK-293. In outline: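 Binding to human recombinant hERG expressed in HEK-293 cells, using 3 nM [3H]-dofetilide. Test compound at 10 μM, 60 min at room temperature. Non-specific binding defined with 25 μM terfenadine. Reported as % inhibition of control specific binding. Run by a contract lab.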
(The hERG channel carries a current that helps repolarise heart muscle cells.)

Data set [8] in a line: Aqueous solubility, shaken flask method. It is filed as physicochemical. In outline:
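Shake-flask method at pH 1.2, 7.4 and 9.2. Dissolved concentration measured by HPLC against a standard curve.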

Data set [9] can be described thus: Plasma protein binding, equilibrium dialysis, mouse plasma. To be noted: 1 μM, 5 hours at 37 °C. It is filed as in vitro ADME. (In general: In equilibrium dialysis free small molecules cross a membrane that holds back macromolecules.)
A further data set deals with CB2 (Homo sapiens, UniProt P34972). In words: CB2 binding. The conditions noted are these: 10 μM; 0.8 nM radioligand; human recombinant CHO cells.
Sequence of CB2 (P34972 whole entry): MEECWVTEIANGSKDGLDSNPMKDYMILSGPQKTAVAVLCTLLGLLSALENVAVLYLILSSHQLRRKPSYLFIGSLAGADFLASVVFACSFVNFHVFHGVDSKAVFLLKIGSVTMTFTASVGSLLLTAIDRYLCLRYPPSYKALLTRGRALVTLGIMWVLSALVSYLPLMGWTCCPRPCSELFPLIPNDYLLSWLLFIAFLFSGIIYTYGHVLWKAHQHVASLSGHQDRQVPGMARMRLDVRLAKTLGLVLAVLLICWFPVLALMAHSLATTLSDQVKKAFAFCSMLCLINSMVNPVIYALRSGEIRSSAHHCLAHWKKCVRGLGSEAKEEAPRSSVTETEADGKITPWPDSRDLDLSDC
A further data set deals with T1, PPARγ (Homo sapiens, UniProt P37231).
T1 sequence (P37231 1-505): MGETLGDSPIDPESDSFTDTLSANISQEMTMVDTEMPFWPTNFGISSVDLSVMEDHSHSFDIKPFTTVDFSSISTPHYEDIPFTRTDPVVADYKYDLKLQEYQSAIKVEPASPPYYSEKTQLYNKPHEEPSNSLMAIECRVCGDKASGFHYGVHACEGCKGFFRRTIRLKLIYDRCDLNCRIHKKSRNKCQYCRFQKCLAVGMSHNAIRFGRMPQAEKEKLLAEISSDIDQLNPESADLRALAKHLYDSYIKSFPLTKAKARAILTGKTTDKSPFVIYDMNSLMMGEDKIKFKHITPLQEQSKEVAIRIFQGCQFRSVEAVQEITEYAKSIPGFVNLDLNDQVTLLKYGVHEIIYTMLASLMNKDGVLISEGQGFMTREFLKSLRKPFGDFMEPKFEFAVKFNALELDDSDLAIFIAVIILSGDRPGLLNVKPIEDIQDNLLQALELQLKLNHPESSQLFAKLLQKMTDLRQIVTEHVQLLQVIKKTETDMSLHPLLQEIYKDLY
The data set is described as follows: PPARγ agonist binding. To be noted: 10 μM; data not shown.

The nature of data set [10]: Plasma protein binding, equilibrium dialysis, human plasma. The data set is classed as in vitro ADME. The conditions noted are these: 1 μM, 5 hours at 37 °C.
Data set [11] can be described thus: Anticonvulsant activity in animal models. To be noted: in vivo.
The next data set has as its target T2, 5HT1a (Homo sapiens, UniProt P08908).
T2 sequence (P08908 1-422): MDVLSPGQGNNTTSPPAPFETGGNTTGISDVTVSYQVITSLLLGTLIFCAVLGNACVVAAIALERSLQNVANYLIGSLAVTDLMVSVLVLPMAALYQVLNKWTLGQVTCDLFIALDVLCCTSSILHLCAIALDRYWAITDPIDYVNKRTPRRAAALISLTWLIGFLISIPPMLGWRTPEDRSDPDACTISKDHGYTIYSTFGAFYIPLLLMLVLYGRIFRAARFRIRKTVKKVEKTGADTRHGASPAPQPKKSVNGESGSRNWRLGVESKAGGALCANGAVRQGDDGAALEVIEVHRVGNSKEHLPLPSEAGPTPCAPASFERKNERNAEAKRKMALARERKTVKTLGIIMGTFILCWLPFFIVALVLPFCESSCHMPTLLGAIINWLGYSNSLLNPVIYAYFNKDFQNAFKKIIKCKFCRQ
In words: 5HT1a agonist binding. The conditions noted are these: 10 μM; data not shown.

Another data set has as its target TRPV1 (Homo sapiens, UniProt Q8NER1). The data set is described as follows: TRPV1 receptor binding screen. To be noted: 10 μM; data not shown.
The test system of data set [12] is hippocampal cultures. The data set is classed as cell-based, rat.
A short description of another data set: Log P. It is filed as physicochemical.
[13] abbreviates: male, CD1, mouse, plasma, po, 10 mg/kg.
Setting [14] is: combined ethanol + ammonium acetate.
[15] abbreviates: CD1 mice, plasma, 10 mg/kg p.o.
[16] abbreviates: compound alone in Captisol, 5 hours, day 14 cultures.

In brackets after ≈: the same amount, converted by molar mass.

Sequence of TRPV1 (Q8NER1 whole entry, species assumed): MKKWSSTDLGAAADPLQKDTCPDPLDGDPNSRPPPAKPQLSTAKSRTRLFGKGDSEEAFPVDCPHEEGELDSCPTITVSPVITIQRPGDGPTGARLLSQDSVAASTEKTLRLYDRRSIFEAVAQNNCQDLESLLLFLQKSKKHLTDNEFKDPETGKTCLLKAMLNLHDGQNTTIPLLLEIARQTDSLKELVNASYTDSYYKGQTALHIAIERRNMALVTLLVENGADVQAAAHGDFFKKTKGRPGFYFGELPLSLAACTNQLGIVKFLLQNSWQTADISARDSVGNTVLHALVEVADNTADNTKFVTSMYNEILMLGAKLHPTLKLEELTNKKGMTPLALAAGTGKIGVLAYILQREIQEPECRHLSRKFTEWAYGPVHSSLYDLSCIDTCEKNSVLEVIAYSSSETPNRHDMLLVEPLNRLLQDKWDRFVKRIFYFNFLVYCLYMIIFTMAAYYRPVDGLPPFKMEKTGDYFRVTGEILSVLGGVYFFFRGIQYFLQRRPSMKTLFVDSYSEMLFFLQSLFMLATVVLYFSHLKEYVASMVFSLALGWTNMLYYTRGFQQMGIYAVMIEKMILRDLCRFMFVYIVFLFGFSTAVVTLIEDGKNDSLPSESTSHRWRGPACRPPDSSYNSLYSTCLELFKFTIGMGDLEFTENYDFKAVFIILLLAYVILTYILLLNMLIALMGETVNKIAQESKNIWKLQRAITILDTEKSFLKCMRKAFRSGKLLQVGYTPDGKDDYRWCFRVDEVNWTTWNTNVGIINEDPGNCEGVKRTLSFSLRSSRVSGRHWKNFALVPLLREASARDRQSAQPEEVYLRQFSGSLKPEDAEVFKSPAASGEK
Sequence of hERG channel (Q12809 whole entry): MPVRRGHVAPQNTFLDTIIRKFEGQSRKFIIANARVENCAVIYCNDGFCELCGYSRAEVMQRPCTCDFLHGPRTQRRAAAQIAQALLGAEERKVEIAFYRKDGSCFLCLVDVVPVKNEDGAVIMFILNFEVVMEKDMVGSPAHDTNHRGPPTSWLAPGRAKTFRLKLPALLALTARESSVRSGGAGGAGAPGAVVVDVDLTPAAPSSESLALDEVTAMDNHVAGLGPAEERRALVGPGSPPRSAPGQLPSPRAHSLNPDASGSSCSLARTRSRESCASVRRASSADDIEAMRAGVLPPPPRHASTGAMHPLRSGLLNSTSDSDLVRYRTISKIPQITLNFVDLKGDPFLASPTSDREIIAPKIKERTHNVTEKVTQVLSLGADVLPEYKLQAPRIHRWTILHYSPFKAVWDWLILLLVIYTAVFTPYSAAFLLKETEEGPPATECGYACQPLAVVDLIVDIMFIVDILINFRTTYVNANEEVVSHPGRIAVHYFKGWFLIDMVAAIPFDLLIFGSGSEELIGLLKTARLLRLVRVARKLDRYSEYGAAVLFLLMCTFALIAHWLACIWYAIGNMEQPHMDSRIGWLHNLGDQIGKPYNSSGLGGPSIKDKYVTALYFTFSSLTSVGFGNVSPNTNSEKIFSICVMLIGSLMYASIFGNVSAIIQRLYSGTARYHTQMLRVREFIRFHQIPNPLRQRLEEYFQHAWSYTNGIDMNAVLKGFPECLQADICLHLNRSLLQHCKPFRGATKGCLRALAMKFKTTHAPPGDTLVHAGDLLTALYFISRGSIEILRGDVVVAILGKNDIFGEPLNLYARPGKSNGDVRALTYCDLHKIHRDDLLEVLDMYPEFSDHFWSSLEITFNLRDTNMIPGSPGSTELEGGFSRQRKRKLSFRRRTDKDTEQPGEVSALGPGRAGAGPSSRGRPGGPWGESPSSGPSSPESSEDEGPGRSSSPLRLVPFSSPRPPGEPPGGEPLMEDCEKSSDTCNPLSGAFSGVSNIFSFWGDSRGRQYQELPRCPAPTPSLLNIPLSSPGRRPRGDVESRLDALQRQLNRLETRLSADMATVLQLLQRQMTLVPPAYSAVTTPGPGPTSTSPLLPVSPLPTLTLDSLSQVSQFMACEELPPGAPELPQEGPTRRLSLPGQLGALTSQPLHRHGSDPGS

In the case of `O=C1CSC(c2ccccc2Cl)c2cc(Cl)ccc2N1` (stereo not shown) [CGP-37157, 7-Chloro-5-(2-chlorophenyl)-1,5-dihydro-4,1-benzothiazepin-2(3H)-one, reference compound], the “concentration with significant increase in propidium iodide fluorescence” value with hippocampal cultures [1] (5 hours, day 14 cultures) is 100 µM.

As for `C=C(C)[C@@H]1CCC(C)=C[C@H]1c1c(O)cc(CCCCC)cc1O` [Cannabidiol, reference compound], the “CL IV 2 mg/kg” value in data set [2] (CD1 mice, IV 2 mg/kg) is 120 mL/min/kg. The “T 1/2 p.o.” value in data set [2] (CD1 mice, plasma, 10 mg/kg p.o., 10 mg/kg) came out at 207 min. The distribution volume (Vd) in [2] (male, CD1, mouse, plasma, iv, 2 mg/kg) was found to be 7.5 L/kg. Moreover, the bioavailability in [2] (male, CD1, mouse, plasma, oral, 10 mg/kg) is 8%. In data set [2] (setting [13]), this compound gave an area under the curve (AUC) of 268 ng·h/mL and a Cmax of 51 ng/mL. The half-life at 1 μM in data set [3] (mouse, liver microsomes) is < 5 min. The “efficacy of neuroprotection back to control levels (CFDA)” value in data set [4] (setting [14]) is recorded as “full efficacy”. In data set [4] (hippocampal cultures), the “concentration required for full efficacy against oxidative stress toxicity” value came to 10 µM. This compound also showed a half-life at 1 μM in data set [5] (human, liver microsomes) of 3.75 min. Besides, the “efficacy of neuroprotection back to control levels (PI)” value in [6] (setting [14]) was “full efficacy”. Moreover, in the data set with hippocampal cultures [1], the “cell death response at 30 min or 60 min of incubation” value is on record as “no significant changes from controls” and the “time points with significant cell death differences from control” value is ≥ 3 h. Further, the “effect of CB2 antagonist AM 630 on compound-mediated neuroprotection” value with hippocampal cultures [7] is “significantly attenuated”. Besides, the “hERG Potassium channel % Inhibition of specific binding” value at hERG channel was 73%. In [8] (aqueous medium), this compound gave a solubility of 17 µM (≈ 5.35 µg/mL).

Turning to `C=C(C)[C@@H]1CCC(C)=C[C@H]1c1c(O)cc(CC2CN(C(C)=O)C2)cc1O` [KLS-13019], in data set [2] (CD1 mice, IV 2 mg/kg), the “CL IV 2 mg/kg” value is 76.7 mL/min/kg and the “Vss IV 2 mg/kg” value is 3.2 L/kg. Moreover, in data set [2] (setting [15]), the AUC p.o. came to 617 ng·h/mL, the “Cmax at 10 mg/kg p.o.” value came out at 1080 ng/mL and the Tmax p.o. was 15 min. In addition, the “F% (oral bioavailability)” value in data set [2] (CD1 mice, oral 10 mg/kg, IV 2 mg/kg) is recorded as 67%. Moreover, the “fold increase in F% in comparison to CBD” value in data set [2] (mice) is > 8 fold. The “fold increase in AUC compared to CBD” value in data set [2] (mice, 10 mg/kg p.o.) amounted to 2.3 fold. Moreover, the “clearance (CL), i.v. arm” value in [2] (mice, i.v. 2 mg/kg) came out at 4.6 mL/min/kg. Further, in [2] (mice, p.o.), the “increase in T 1/2 in comparison to CBD” value is given as “more than 50%”. Besides, in data set [9], the “Plasma protein binding Mouse % bound” value is 99.2%. In addition, the “displacement of 3H-WIN-55212-2 radioactivity at CB2” value at CB2 turned out to be 55%. Besides, the “receptor binding PPARγ (agonist)” value at PPARγ is listed as “no detectable interactions”. The “Microsomal stability Mouse T 1/2” value in data set [3] (mouse liver microsomes, 1 μM) is 5.67 min. In addition, in [10], the “Plasma protein binding Human % bound” value was 99.2%. Moreover, in data set [4] (setting [14]), the “efficacy of neuroprotection back to control levels (CFDA)” value was “full efficacy” and the “fold increase in neuroprotective potency vs CBD (relative EC50s, CFDA)” value is recorded as 31 fold. The EC50 in [4] (read-out: EC50 for CFDA (neuroprotection), 30 mM Ethanol + 300 μM Ammonium Acetate, 5 hours, days 12–14) was 127 ± 27 nM. The “Microsomal stability Human T 1/2” value in data set [5] (human liver microsomes, 1 μM) was 5.69 min. Moreover, the “anticonvulsant activity in animal models” value in data set [11] is listed as “lack of anticonvulsant activity”. In addition, in [6] (setting [14]), the “efficacy of neuroprotection back to control levels (PI)” value is given as “full efficacy” and the “fold increase in neuroprotective potency vs CBD (relative IC50s, PI)” value was 15 fold. The IC50 in [6] (read-out: IC50 for PI (neuroprotection), 30 mM Ethanol + 300 μM Ammonium Acetate, 5 hours, days 12–14) is 203 nM. At 5HT1a, the “receptor binding to 5HT-1a agonist site” value was “no detectable interactions”. Besides, in the data set on hippocampal cultures [1], the “cell death response at 30 min or 60 min of incubation” value is “no significant changes from controls” and the “time points with significant cell death differences from control” value was ≥ 3 h. Besides, the “TC50, cell death assay” value in the data set on hippocampal cultures [1] (setting [16]) is ~100000 nM. Further, at TRPV1, the “receptor binding TRPV1 (agonist)” value is “no detectable interactions” and the “receptor binding TRPV1 (antagonist)” value is reported as “no detectable interactions”. For the same compound, the “TC50, neuronal viability assay” value with hippocampal cultures [12] (setting [16]) worked out at 81000 nM. Further, in the data set on hippocampal cultures [12] (day 14 cultures, 5 hours), the “maximal toxicity, % of control values” is reported as 73 ± 3 % of control. Further, in the data set with hippocampal cultures [12] (day 19 cultures, time course at 30 μM cannabidiol, 100 μM KLS-13019), the “maximal achieved toxicity, % of control, neuronal viability assay” value is reported as 62 ± 3 % of control. The “fold increase in TC50 relative to CBD” value in the data set with hippocampal cultures [12] (viability and cell death assays) is on record as 5 fold. In the data set with hippocampal cultures [7], the “effect of CB2 antagonist AM 630 on compound-mediated neuroprotection” value is reported as “had no effect”. For the same compound, the “hERG Potassium channel % Inhibition of specific binding” value on hERG channel amounted to 12%. In data set [8], the Aqueous solubility amounted to 87 µM and the “fold increase in aqueous solubility in comparison to CBD” value was “> five”. The “Log P” value in “Log P” was 3.42.

Usually Vd stands for the apparent volume that relates the amount in the body to the concentration in plasma or blood. The low end stands for confinement near the circulation, the high end for extensive tissue distribution. Broadly, the bioavailability is dose-corrected exposure relative to a reference, in per cent. Low readings indicate poor availability, high ones good availability. One may read the AUC as the area under the concentration-time curve, a measure of exposure. Low values mean low exposure, high ones high exposure. The term Cmax denotes the highest concentration seen after dosing. Usually half-life stands for the time in which the quantity being followed falls by half. Higher therefore signals slow loss. For orientation: solubility means the concentration that dissolves in the medium under given conditions. A lower solubility goes with a poorly soluble substance. What is called EC50 is the concentration needed to bring the measured effect to its halfway point. One may read the IC50 as the midpoint of a concentration-inhibition curve. The term Aqueous solubility denotes the dissolved amount per volume that the medium holds. High values mean much dissolved substance, low ones little dissolved substance. A word on the Log P: it is the decadic logarithm of the partition coefficient of the neutral form, usually between octanol and water. A lower Log P goes with lower lipophilicity.
